Laboratory results: ChEMBL document CHEMBL1145965, “4-Substituted 4-hydroxycyclohexa-2,5-dien-1-ones with selective activities against colon and renal cancer cell lines” (J Med Chem, 2003)

How the values were obtained:
MDA-N = assay: Concentration of compound that cause 50% cytotoxicity of MDA-N breast cancer cell line; assay type: functional; settings: Homo sapiens, read-out: Log LC50 (the source's name) (converted)
Method in brief: (§1)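 NCI 60-cell-line panel screen. Each line was seeded in 96-well plates at a density set by its growth characteristics and incubated drug-free for 24 h. Test agents were then added at five 10-fold dilutions, with a top concentration of 100 μM.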

MDA-MB-231 = assay: Concentration of compound that cause 50% cytotoxicity of MDA-MB-231/ATCC breast cancer cell line; assay type: functional; settings: Homo sapiens, read-out: Log LC50 (the source's name) (converted); method in brief: as §1
Malme-3M = assay: Concentration of compound that cause 50% cytotoxicity of MALME -3M melanoma cell line; assay type: functional; settings: Homo sapiens, read-out: Log LC50 (the source's name) (converted); method in brief: as §1
MCF7 [1] = assay: Inhibitory activity against MCF-7 mammary carcinoma cell line; assay type: functional, cell-based; settings: Homo sapiens
Method in brief: (§2)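 Cells grown in RPMI 1640 with 2 mM L-glutamine and 10% fetal calf serum, 37 °C, 5% CO2. Seeded at 5 × 10³ per well, 24 h adherence, then drug 0.1 nM–100 μM final (n = 8; DMSO stocks, dilutions in medium) for 72 h.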

[2] = Inhibitory activity against MDA-468 mammary carcinoma cell line; assay type: functional, cell-based, Homo sapiens; settings: mda-mb-468; method in brief: as §2
MOLT-4 = assay: Concentration of compound that cause 50% cytotoxicity of MOLT-4 leukemia cell line; assay type: functional; settings: Homo sapiens, read-out: LC50 (the source's name); method in brief: as §1
MCF7 [3] = assay: Concentration of compound that cause 50% cytotoxicity of MCF-7 breast cancer cell line; assay type: functional; settings: Homo sapiens, read-out: Log LC50 (the source's name) (converted); method in brief: as §1
OVCAR-8 = assay: Concentration of compound that cause 50% cytotoxicity of OVCAR-8 ovarian cancer cell line; assay type: functional; settings: Homo sapiens, read-out: Log LC50 (the source's name) (converted); method in brief: as §1
NCI-H226 = assay: Concentration of compound that cause 50% cytotoxicity of NCI-H226 non small cell lung cancer cell line; assay type: functional; settings: Homo sapiens, read-out: Log LC50 (the source's name) (converted); method in brief: as §1
NCI/ADR-RES = assay: Concentration of compound that cause 50% cytotoxicity of NCI/ADR-RES breast cancer cell line; assay type: functional; settings: Homo sapiens, read-out: LC50 (the source's name); method in brief: as §1
NCI-H322M = assay: Concentration of compound that cause 50% cytotoxicity of NCI-H322M non small cell lung cancer cell line; assay type: functional; settings: Homo sapiens, read-out: Log LC50 (the source's name) (converted); method in brief: as §1
OVCAR-4 = assay: Concentration of compound that cause 50% cytotoxicity of OVCAR-4 ovarian cancer cell line; assay type: functional; settings: Homo sapiens, read-out: Log LC50 (the source's name) (converted); method in brief: as §1
NCI-H23 = assay: Concentration of compound that cause 50% cytotoxicity of NCI-H23 non small cell lung cancer cell line; assay type: functional; settings: Homo sapiens, read-out: Log LC50 (the source's name) (converted); method in brief: as §1
OVCAR-3 = assay: Concentration of compound that cause 50% cytotoxicity of OVCAR-3 ovarian cancer cell line; assay type: functional; settings: Homo sapiens, read-out: Log LC50 (the source's name) (converted); method in brief: as §1
OVCAR-5 = assay: Concentration of compound that cause 50% cytotoxicity of OVCAR-5 ovarian cancer cell line; assay type: functional; settings: Homo sapiens, read-out: Log LC50 (the source's name) (converted); method in brief: as §1
RXF 393 = assay: Concentration of compound that cause 50% cytotoxicity of RXF393 renal cancer cell line; assay type: functional; settings: Homo sapiens, read-out: Log LC50 (the source's name) (converted); method in brief: as §1
SK-MEL-2 = assay: Concentration of compound that cause 50% cytotoxicity of SK-MEL-2 melanoma cell line; assay type: functional; settings: Homo sapiens, read-out: Log LC50 (the source's name) (converted); method in brief: as §1
SNB-75 = assay: Concentration of compound that cause 50% cytotoxicity of SNB-75 CNS cancer cell line; assay type: functional; settings: Homo sapiens, read-out: Log LC50 (the source's name) (converted); method in brief: as §1
SR = assay: Concentration of compound that cause 50% cytotoxicity of SR leukemia cell line; assay type: functional; settings: Homo sapiens, read-out: LC50 (the source's name); method in brief: as §1
SN12C = assay: Concentration of compound that cause 50% cytotoxicity of SN12C renal cancer cell line; assay type: functional; settings: Homo sapiens, read-out: Log LC50 (the source's name) (converted); method in brief: as §1
SK-MEL-5 = assay: Concentration of compound that cause 50% cytotoxicity of SK-MEL-5 melanoma cell line; assay type: functional; settings: Homo sapiens, read-out: Log LC50 (the source's name) (converted); method in brief: as §1
SK-OV-3 = assay: Concentration of compound that cause 50% cytotoxicity of SK-OV-3 ovarian cancer cell line; assay type: functional; settings: Homo sapiens, read-out: Log LC50 (the source's name) (converted); method in brief: as §1
SF-268 = assay: Concentration of compound that cause 50% cytotoxicity of SF-268 CNS cancer cell line; assay type: functional; settings: Homo sapiens, read-out: Log LC50 (the source's name) (converted); method in brief: as §1
SW-620 = assay: Concentration of compound that cause 50% cytotoxicity of SW-620 colon cancer cell line; assay type: functional; settings: Homo sapiens, read-out: LC50 (the source's name); method in brief: as §1
SF-295 = assay: Concentration of compound that cause 50% cytotoxicity of SF-295 CNS cancer cell line; assay type: functional; settings: Homo sapiens, read-out: Log LC50 (the source's name) (converted); method in brief: as §1
SK-MEL-28 = assay: Concentration of compound that cause 50% cytotoxicity of SK-MEL-28 melanoma cell line; assay type: functional; settings: Homo sapiens, read-out: Log LC50 (the source's name) (converted); method in brief: as §1
UO-31 = assay: Concentration of compound that cause 50% cytotoxicity of UO-31 renal cancer cell line; assay type: functional; settings: Homo sapiens, read-out: Log LC50 (the source's name) (converted)
UACC-257 = assay: Concentration of compound that cause 50% cytotoxicity of UACC-257 melanoma cell line; assay type: functional; settings: Homo sapiens, read-out: Log LC50 (the source's name) (converted)
UACC-62 = assay: Concentration of compound that cause 50% cytotoxicity of UACC-62 melanoma cell line; assay type: functional; settings: Homo sapiens, read-out: Log LC50 (the source's name) (converted)
U-251 = assay: Concentration of compound that cause 50% cytotoxicity of U251 CNS cancer cell line; assay type: functional; settings: Homo sapiens, read-out: Log LC50 (the source's name) (converted); method in brief: as §1
IGROV-1 = assay: Concentration of compound that cause 50% cytotoxicity of IGROV1 ovarian cancer cell line; assay type: functional; settings: Homo sapiens, read-out: Log LC50 (the source's name) (converted); method in brief: as §1
NCI-H460 = assay: Concentration of compound that cause 50% cytotoxicity of NCI-H460 non small cell lung cancer cell line; assay type: functional; settings: Homo sapiens, read-out: Log LC50 (the source's name) (converted); method in brief: as §1

O=C1C=CC(O)(c2nc3ccccc3s2)C=C1
CC50 (MDA-N): 1 µM | CC50 (MDA-MB-231): 5.75 µM | CC50 (Malme-3M): 2.34 µM | IC50 (MCF7 [1]): 0.35 µM | IC50 [2]: 0.79 µM | CC50 (MOLT-4): > 4 µM | CC50 (MCF7 [3]): 4.07 µM | CC50 (OVCAR-8): 5.01 µM | CC50 (NCI-H226): 23.4 µM | CC50 (NCI/ADR-RES): > 4 µM | CC50 (NCI-H322M): 23.4 µM | CC50 (OVCAR-4): 3.8 µM | CC50 (NCI-H23): 5.13 µM | CC50 (OVCAR-3): 2.88 µM | CC50 (OVCAR-5): 1.86 µM | CC50 (RXF 393): 0.575 µM | CC50 (SK-MEL-2): 7.08 µM | CC50 (SNB-75): 4.68 µM | CC50 (SR): > 4 µM | CC50 (SN12C): 1.45 µM | CC50 (SK-MEL-5): 24 µM | CC50 (SK-OV-3): 38 µM | CC50 (SF-268): 6.31 µM | CC50 (SW-620): > 4 µM | CC50 (SF-295): 4.68 µM | CC50 (SK-MEL-28): 2.51 µM | CC50 (UO-31): 0.955 µM | CC50 (UACC-257): 9.77 µM | CC50 (UACC-62): 5.75 µM | CC50 (U-251): 2.57 µM | CC50 (IGROV-1): 5.37 µM | CC50 (NCI-H460): 44.7 µM
